# Reference: ChEMBL document CHEMBL3400013, “Synthesis and biological activity evaluation of hydrazone derivatives based on a Tröger's base skeleton” (Bioorg Med Chem, 2015)
# Active and inactive are the calls of the source. No cut-off for these calls is given here.
# System: BJ
# Experiment: Selectivity index, ratio of IC50 for human BJ cells to IC50 for human K562 cells
# Format: functional
# Details: not given
row,Compound,Ratio IC50
1,O=C(N/N=C/c1cc(O)ccc1O)c1ccc2c3c(ccc2c1)N1Cc2c(ccc4cc(C(=O)N/N=C/c5cc(O)ccc5O)ccc24)N(C3)C1,8

# System: Nucleic Acid
# Experiment: Binding affinity to DNA (unknown origin) assessed as DNA intercalation by UV-visible spectrophotometry in presence of Zn2+
# Format: nucleic-acid assay
# Details: not given
row,Compound,Activity
1,O=C(N/N=C/c1cc(O)ccc1O)c1ccc2c3c(ccc2c1)N1Cc2c(ccc4cc(C(=O)N/N=C/c5cc(O)ccc5O)ccc24)N(C3)C1,Active

# System: BJ
# Experiment: Selectivity index, ratio of IC50 for human BJ cells to IC50 for human K562-TAX cells
# Format: functional
# Details: not given
row,Compound,Ratio IC50
1,O=C(N/N=C/c1cc(O)ccc1O)c1ccc2c3c(ccc2c1)N1Cc2c(ccc4cc(C(=O)N/N=C/c5cc(O)ccc5O)ccc24)N(C3)C1,13.8

# System: CCRF-CEM
# Experiment: Cell cycle arrest in human CCRF-CEM cells assessed as accumulation at S phase at 5 times IC50 after 24 hrs by propidium iodide staining-based flow cytometry
# Format: functional
# Details: not given
# Method in brief: (§1)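 Cells were then fixed in 70% ethanol, washed in hypotonic citrate buffer, treated with RNase (50 µg/mL) and stained with propidium iodide. Flow cytometry used a 488 nm laser. Apoptosis was scored as the percentage of particles with propidium content below G0/G1.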
row,Compound,Activity
1,O=C(N/N=C/c1cc(O)ccc1O)c1ccc2c3c(ccc2c1)N1Cc2c(ccc4cc(C(=O)N/N=C/c5cc(O)ccc5O)ccc24)N(C3)C1,58.22%

# System: BJ
# Experiment: Selectivity index, ratio of IC50 for human BJ cells to IC50 for human CCRF-CEM cells
# Format: functional
# Details: pooled result: one value given for 2 cell lines, strains, targets or settings
row,Compound,Ratio IC50
1,O=C(N/N=C/c1cc(O)ccc1O)c1ccc2c3c(ccc2c1)N1Cc2c(ccc4cc(C(=O)N/N=C/c5cc(O)ccc5O)ccc24)N(C3)C1,63.2

# System: CCRF-CEM
# Experiment: Cell cycle arrest in human CCRF-CEM cells assessed as accumulation at G0/G1 phase at IC50 after 24 hrs by propidium iodide staining-based flow cytometry
# Format: functional
# Details: not given
# Method in brief: as §1
row,Compound,Activity
1,O=C(N/N=C/c1cc(O)ccc1O)c1ccc2c3c(ccc2c1)N1Cc2c(ccc4cc(C(=O)N/N=C/c5cc(O)ccc5O)ccc24)N(C3)C1,37.38%

# System: K562
# Experiment: Cytostatic activity against human K562 cells after 72 hrs by MTT assay
# Format: functional, cell-based
# Details: K562, 72 h
# Method in brief: (§2)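 Cells were seeded at 25,000–30,000 per well and pre-incubated for 24 h at 37°C in 5% CO2. Four-fold compound dilutions were added in duplicate and incubated for 72 h. MTT was added for 1–4 h, and formazan was dissolved in 10% aq SDS (pH 5.5) overnight at 37°C. OD was read at 540 nm. IC50 came from dose-response curves, mean ± SD of eight independent experiments.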
row,Compound,IC50
1,O=C(N/N=C/c1cc(O)ccc1O)c1ccc2c3c(ccc2c1)N1Cc2c(ccc4cc(C(=O)N/N=C/c5cc(O)ccc5O)ccc24)N(C3)C1,440 nM

# System: not listed separately
# Experiment: Cytostatic activity against human p53-/- HCT116 cells after 72 hrs by MTT assay
# Format: functional, cell-based
# Details: HCT-116, 72 h
# Method in brief: as §2
row,Compound,IC50
1,O=C(N/N=C/c1cc(O)ccc1O)c1ccc2c3c(ccc2c1)N1Cc2c(ccc4cc(C(=O)N/N=C/c5cc(O)ccc5O)ccc24)N(C3)C1,120 nM

# System: not listed separately
# Experiment: Cytostatic activity against human CEM-DNR cells after 72 hrs by MTT assay
# Format: functional, cell-based
# Details: not given
# Method in brief: as §2
row,Compound,IC50
1,O=C(N/N=C/c1cc(O)ccc1O)c1ccc2c3c(ccc2c1)N1Cc2c(ccc4cc(C(=O)N/N=C/c5cc(O)ccc5O)ccc24)N(C3)C1,2590 nM

# System: Staphylococcus aureus
# Experiment: Antimicrobial activity against methicillin-resistant Staphylococcus aureus MRSA 4591 up to 200 uM after 24 to 48 hrs by broth microdilution method
# Format: functional, organism-based
# Details: not given
row,Compound,Activity
1,O=C(N/N=C/c1cc(O)ccc1O)c1ccc2c3c(ccc2c1)N1Cc2c(ccc4cc(C(=O)N/N=C/c5cc(O)ccc5O)ccc24)N(C3)C1,inactive

# System: K562
# Experiment: Selectivity index, ratio of IC50 for human MRC5 cells to IC50 for human K562 cells
# Format: functional
# Details: not given
row,Compound,Ratio IC50
1,O=C(N/N=C/c1cc(O)ccc1O)c1ccc2c3c(ccc2c1)N1Cc2c(ccc4cc(C(=O)N/N=C/c5cc(O)ccc5O)ccc24)N(C3)C1,8

# System: not listed separately
# Experiment: Cytostatic activity against human HCT116 cells after 72 hrs by MTT assay
# Format: functional, cell-based
# Details: HCT-116, 72 h
# Method in brief: as §2
row,Compound,IC50
1,O=C(N/N=C/c1cc(O)ccc1O)c1ccc2c3c(ccc2c1)N1Cc2c(ccc4cc(C(=O)N/N=C/c5cc(O)ccc5O)ccc24)N(C3)C1,390 nM

# System: Escherichia coli
# Experiment: Antimicrobial activity against Escherichia coli CCM 3954 up to 200 uM after 24 to 48 hrs by broth microdilution method
# Format: functional, organism-based
# Details: not given
row,Compound,Activity
1,O=C(N/N=C/c1cc(O)ccc1O)c1ccc2c3c(ccc2c1)N1Cc2c(ccc4cc(C(=O)N/N=C/c5cc(O)ccc5O)ccc24)N(C3)C1,inactive

# System: Escherichia coli
# Experiment: Antimicrobial activity against multidrug-resistant Escherichia coli C/16702 up to 200 uM after 24 to 48 hrs by broth microdilution method
# Format: functional, organism-based
# Details: not given
row,Compound,Activity
1,O=C(N/N=C/c1cc(O)ccc1O)c1ccc2c3c(ccc2c1)N1Cc2c(ccc4cc(C(=O)N/N=C/c5cc(O)ccc5O)ccc24)N(C3)C1,inactive

# System: not listed separately
# Experiment: Cytostatic activity against human K562-TAX cells after 72 hrs by MTT assay
# Format: functional, cell-based
# Details: not given
# Method in brief: as §2
row,Compound,IC50
1,O=C(N/N=C/c1cc(O)ccc1O)c1ccc2c3c(ccc2c1)N1Cc2c(ccc4cc(C(=O)N/N=C/c5cc(O)ccc5O)ccc24)N(C3)C1,260 nM

# System: BJ
# Experiment: Selectivity index, ratio of IC50 for human BJ cells to IC50 for human HCT116 cells
# Format: functional
# Details: not given
row,Compound,Ratio IC50
1,O=C(N/N=C/c1cc(O)ccc1O)c1ccc2c3c(ccc2c1)N1Cc2c(ccc4cc(C(=O)N/N=C/c5cc(O)ccc5O)ccc24)N(C3)C1,9.1

# System: not listed separately
# Experiment: Metal chelating activity of the compound assessed as formation of Ni2+ complex by UV-vis spectrometry
# Format: physicochemical
# Details: not given
row,Compound,Activity
1,O=C(N/N=C/c1cc(O)ccc1O)c1ccc2c3c(ccc2c1)N1Cc2c(ccc4cc(C(=O)N/N=C/c5cc(O)ccc5O)ccc24)N(C3)C1,Active

# System: CCRF-CEM
# Experiment: Cell cycle arrest in human CCRF-CEM cells assessed as accumulation at G0/G1 phase at 5 times IC50 after 24 hrs by propidium iodide staining-based flow cytometry
# Format: functional
# Details: not given
# Method in brief: as §1
row,Compound,Activity
1,O=C(N/N=C/c1cc(O)ccc1O)c1ccc2c3c(ccc2c1)N1Cc2c(ccc4cc(C(=O)N/N=C/c5cc(O)ccc5O)ccc24)N(C3)C1,21.32%

# System: Candida albicans
# Experiment: Antifungal activity against Candida albicans up to 200 uM after 24 to 48 hrs by broth microdilution method
# Format: functional, organism-based
# Details: not given
row,Compound,Activity
1,O=C(N/N=C/c1cc(O)ccc1O)c1ccc2c3c(ccc2c1)N1Cc2c(ccc4cc(C(=O)N/N=C/c5cc(O)ccc5O)ccc24)N(C3)C1,inactive

# System: Staphylococcus aureus
# Experiment: Antimicrobial activity against Staphylococcus aureus CCM 3953 up to 200 uM after 24 to 48 hrs by broth microdilution method
# Format: functional, organism-based
# Details: not given
row,Compound,Activity
1,O=C(N/N=C/c1cc(O)ccc1O)c1ccc2c3c(ccc2c1)N1Cc2c(ccc4cc(C(=O)N/N=C/c5cc(O)ccc5O)ccc24)N(C3)C1,inactive

# System: MRC5
# Experiment: Cytostatic activity against human MRC5 cells after 72 hrs by MTT assay
# Format: ADME, cell-based
# Details: MRC5, 72 h
# Method in brief: as §2
row,Compound,IC50
1,O=C(N/N=C/c1cc(O)ccc1O)c1ccc2c3c(ccc2c1)N1Cc2c(ccc4cc(C(=O)N/N=C/c5cc(O)ccc5O)ccc24)N(C3)C1,550 nM

# System: CCRF-CEM
# Experiment: Induction of apoptosis in human CCRF-CEM cells assessed as mitotic cells at 5 times IC50 after 24 hrs by pH3Ser10+ labeling-based flow cytometry
# Format: functional
# Details: not given
row,Compound,Activity
1,O=C(N/N=C/c1cc(O)ccc1O)c1ccc2c3c(ccc2c1)N1Cc2c(ccc4cc(C(=O)N/N=C/c5cc(O)ccc5O)ccc24)N(C3)C1,2.39%
